Assay outcomes: PubChem, The Scripps Research Institute Molecular Screening Center
TAAR1 antag: antagonists of human TAAR1 | Q96RJ0 | inhibition, % at 3 µM | CHO RD-HGA16 TAAR1, Fluo-8 calcium fluorescence, antagonist | 360,000 tested, 1.5% active;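 active = inhibition above a per-plate cutoff, the mean inhibition of test compounds on that plate plus 3 SD, cut at about 49% in these data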;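 also: 0% = DMSO plus EC80 beta-PEA response and 100% = DMSO alone without agonist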
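Test system: hTAAR1-expressing CHO RD-HGA16 cells, Gα16-coupled; Probe or stimulus: EC80 β-phenethylamine stimulus; Compound dosing: single nominal final test compound concentration of 3 µM; Timing: 140 s kinetic read after compound, 140 s after agonist; Signal: Fluo-8 calcium-sensitive fluorescence; Measure: % inhibition of agonist calcium response; Controls: DMSO and EC80 PEA controls.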
OX1R antag-1: blocks the human orexin 1 receptor; CHO/OX1R cells, Fluo-8 calcium fluorescence, orexin A; inhibition, % at 5 µM; 330,000 tested, 0.43% active; AID 434989;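 active = inhibition above its plate's threshold, mean inhibition of all tested compounds on the plate plus 3 SD, cut at about 37% in these data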;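 also: 0% = orexin A challenge wells and 100% = SB-334867-A antagonist wells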
GPR7 antagonist: human neuropeptides B/W receptor 1 antagonism. P48145. GPR7-expressing cells, fluorescence antagonist assay. inhibition, % at 4.4 µM. 290,000 tested, 1.1% active; in the data active = inhibition above about 16%, passing the limit was not always enough;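 also: cells stimulated with the agonist NPW; 0% = agonist with vehicle and 100% = vehicle without agonist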
Target sequence (P48145 whole entry, looked up): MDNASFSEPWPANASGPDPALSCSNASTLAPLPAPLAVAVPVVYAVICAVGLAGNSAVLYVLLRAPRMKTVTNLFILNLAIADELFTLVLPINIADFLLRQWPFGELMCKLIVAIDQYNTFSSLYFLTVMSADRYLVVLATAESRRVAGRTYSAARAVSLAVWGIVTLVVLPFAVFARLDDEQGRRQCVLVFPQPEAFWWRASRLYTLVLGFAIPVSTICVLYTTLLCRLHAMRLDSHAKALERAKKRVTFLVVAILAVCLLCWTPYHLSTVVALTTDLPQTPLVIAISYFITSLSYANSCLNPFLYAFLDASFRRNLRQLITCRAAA
TAAR1 ag: agonists of human TAAR1. 360,000 tested, 0.99% active. Q96RJ0. AID 624467. activation, % at 3 µM. CHO RD-HGA16 TAAR1, Fluo-8 calcium fluorescence; vehicle wells 0%, saturating PEA agonist 100%;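 active = activation above the mean activation of all test compounds in the run plus 3 SD, cut at about 38% in these data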
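Test system: RD-HGA16 (CHO) cells co-expressing Gα16 and hTAAR1; dosing: one-point dosing at 3 µM (nominal); timing: 17-24 h seeding, 75 min 37 °C dye, 30 min RT; signal: kinetic Fluo-8 calcium fluorescence; read-out basis: % activation relative to PEA EC100 response; controls: DMSO and PEA EC100; replicates: n 1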
CHO parental Ca: signal in parental CHO cells, OX1R antagonist counter-screen | parental CHO-K1, ATP-induced calcium, Fluo-8 fluorescence | inhibition, % at 5.6 µM | 330,000 tested, 0.63% active;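 active = inhibition above that plate's mean sample inhibition plus 3 SD, cut at about 26% in these data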;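 also: 0% = ATP-challenged DMSO wells and 100% = DMSO wells without ATP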
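material = parental CHO cells | also added = ATP as calcium-mobilizing challenge | dosing = single point at 5.6 µM | detection = intracellular calcium via Fluo-8 no-wash fluorescent dye | read-out = % inhibition | benchmarks = low control ATP plus DMSO, high control DMSO only | repeats = one well per compound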
OX1R antag-2: blocks the human orexin 1 receptor; OX1R-expressing cells, FRET antagonist read-out; inhibition, % at 6.6 µM; 330,000 tested, 1.8% active; in the data active = inhibition mostly above about 38%, no sharp cut-off; inactive = mostly below about 40%;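 also: 0% = agonist challenge alone and 100% = reference antagonist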
nonsel antag count: counter-screen for TAAR1 antagonists: nonselective antagonists; shares compounds with TAAR1 antag; counterscreen cell line, calcium fluorescence, antagonist mode; inhibition, % at 3 µM; 2,400 tested, 77% active; in the data active = inhibition above about 22%;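 also: CHO-Ga16 host cells stimulated with ATP at an EC80 level; 0% = agonist EC80 plus vehicle and 100% = vehicle without agonist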
TAAR1 ant conf: human TAAR1 antagonism, confirmed; shares compounds with TAAR1 antag; TAAR1-expressing cells, fluorescence antagonist read-out; inhibition, % at 3 µM; 2,400 tested, 40% active; in the data active = inhibition above about 49%;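 also: CHO-Ga16 host cells challenged with agonist PEA near its EC80; 0% = agonist at EC80 plus vehicle and 100% = vehicle with no agonist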
Ga16 nonsel ag: nonselective Ga16 agonist in TAAR1 antagonist counter-screen | shares compounds with TAAR1 antag | Ga16-expressing cells, calcium fluorescence, agonist counterscreen | activation, % at 3 µM | 2,400 tested, 18% active; in the data active = activation above about 12%;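 also: 0% = vehicle wells and 100% = saturating stimulus response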
TAAR1 ag counter: TAAR1 agonism, antagonist counter-screen; shares compounds with TAAR1 antag; hTAAR1 cell line, fluorescence activation, agonist mode; activation, % at 3 µM; 2,400 tested, 2% active; in the data active = activation above about 37%;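 also: CHO cells stably expressing TAAR1 with calcium dye readout; 0% = DMSO vehicle and 100% = full agonist response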
Starred values were filed as active, the others as inactive; · = not tested or not shown. This is a sample that favours compounds with a hit; in the whole collection about 4.6% have one here.

SMILES	TAAR1 antag	OX1R antag-1	GPR7 antagonist	TAAR1 ag	CHO parental Ca	OX1R antag-2	nonsel antag count	TAAR1 ant conf	Ga16 nonsel ag	TAAR1 ag counter
Cc1ccc(OCC(=O)Nc2cccc(-c3nnc(-c4ccccc4)o3)c2)c(C)c1	66*	-23	-13	15	-16	14	41*	64*	7	5
CN(c1ccccc1)S(=O)(=O)c1cccc(NC(=O)Cn2cnc3ccccc3c2=O)c1	9	-18	-6	7	-16	34	·	·	·	·
CCCCC(=O)N(C)c1c(C)nc2ccc(C(=O)N3CCNC(=O)C3)cn12	-18	·	·	1	·	·	·	·	·	·
Fc1ccc(COc2ccccc2CNCc2ccncc2)cc1	-13	-20	-6	4	1	1	·	·	·	·
O=C(Nc1cccc2c1CCCC2)c1ccccc1Cl	-18	-24	-24	4	-8	4	·	·	·	·
COc1ccc(C2=NS(=O)(=O)N(C)C(C(=O)N3CCc4ccccc4C3)=C2)cc1OC	68*	-3	2	24	-1	16	40*	50*	11	51*
O=C(c1cnc(N2CCN(c3ncccn3)CC2)c2ccccc12)N1CCN(c2ncccn2)CC1	59*	-22	-10	21	-6	17	32*	49*	11	13
CC(C)c1ccc(/C=C/C(=O)Nc2nc3ccc([N+](=O)[O-])cc3s2)cc1	-14	-11	-12	12	0	18	·	·	·	·
CC(C)CN1CC(=O)N2C(c3ccccc3)c3[nH]c4ccccc4c3C[C@H]2C1=O (some centres not stated)	61*	-12	11	36	-6	-3	23*	45	13*	18
COc1ccc(C2=NOC(Cn3nc(C(=O)NCc4ccco4)cc3-c3ccccc3)C2)cc1 (configuration not stated)	66*	-13	·	19	-9	29	34*	56*	9	6
O=c1c2ccccc2nc(/C=C/c2cccnc2)n1CCc1ccccc1	60*	-33	-7	7	-10	14	19	27	3	2
O=C(Nc1ccc(S(=O)(=O)NC2=NCCCCC2)cc1)c1ccc(=O)[nH]c1	1	-10	-29	5	-6	12	·	·	·	·
COC(=O)C1=C(C)N(Cc2ccc(C(F)(F)F)cc2)C(=NCc2ccc(C(F)(F)F)cc2)NC1c1cccc(C(F)(F)F)c1 (configuration not stated)	-2	·	·	13	·	·	·	·	·	·
O=C(Nc1cccc(S(=O)(=O)C(F)F)c1)c1ccc(S(=O)(=O)N2CCCCC2)cc1	64*	-8	-5	15	2	21	35*	37	9	4
O=C(CNC(=O)c1ccco1)NCC(=O)OCc1c(F)cccc1Cl	6	-6	-15	0	-9	2	·	·	·	·
COCCNC(=O)C1CCC(CNS(=O)(=O)c2cccc3nsnc23)CC1 (configuration not stated)	-11	7	-13	5	-4	24	·	·	·	·
O=C1c2ccccc2C(Nc2ccc3c(c2)OCCO3)N1c1ccc(Cl)cn1 (configuration not stated)	50*	-29	-5	2	-11	20	23*	38	2	3
Cc1sc2ncnc(N3CCC(C(=O)N(C)CC(=O)Nc4ccccc4Br)CC3)c2c1C	63*	-25	-11	10	-31	24	27*	44	9	8
COc1ccc(Nc2ccc([N+](=O)[O-])c3nonc23)c(OC)c1	-1	-34	5	-4	-17	51	·	·	·	·
CC(=O)Nc1ccc(S(=O)(=O)N2CCN(C(=O)C(=O)c3cccc(C(F)(F)F)c3)CC2)cc1	2	·	·	9	·	·	·	·	·	·
CCN(CC)S(=O)(=O)c1ccc(OC)c(NC(=O)C(C)Oc2ccc3c(C)cc(=O)oc3c2)c1 (configuration not stated)	103*	-11	-1	1	-14	28	8	-8	9	13
COc1ccccc1-c1cc(C(=O)N2CCN(S(=O)(=O)c3ccc(C)cc3)CC2)[nH]n1	74*	-16	-12	11	-9	8	31*	44	9	7
CC(C)NC(=O)C1(C)CCN1C/C=C/c1ccccc1 (configuration not stated)	0	·	·	0	·	·	·	·	·	·
